We go through 74 sequences from the array DNA melting data of Ke et al. (doi:10.1101/2024.01.08.574731).

A short description of series [1]: folding enthalpy; higher = less favourable; fluorescence melt of hairpins on a sequencing array, two-state fit. To be noted: sodium 0.088 M. Put shortly: (§1)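 Folding enthalpy and melting temperature come from bootstrapped two-state fits to Cy3 fluorescence of library hairpins carrying annealed Cy3 and quencher oligos on a sequenced MiSeq flow cell. Imaging was done in 50 mM Na-HEPES pH 8.0, 25 mM NaCl, stepping by 2.5 °C up to 60 °C, and signals were normalised to pre-quench Cy3 and to control constructs. Results of four replicates were combined by inverse variance, and fitted temperatures were raised by 9.35 °C to match UV melts.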

Series [2] can be described thus: melting temperature; fluorescence melt of hairpins on a sequencing array, two-state fit, raised by 9.35 °C to match UV melts. The settings on record: sodium 0.088 M. Put shortly: as §1

In the case of GATCTTCCAGAAGATC ((((((....)))))), in series [1], the folding enthalpy was -33.7 kcal/mol. Further, the Tm in series [2] was 46 °C.
GTAACACCGAAAGGTTAC (((..(((....)))))): the folding enthalpy in series [1] is -14.8 kcal/mol. Besides, the Tm in series [2] amounted to 35.6 °C.
Regarding GATCCTATTCAGGATC ((((((....)))))), the folding enthalpy in series [1] was -44 kcal/mol. Also, the Tm in series [2] came to 52.6 °C.
Regarding GAACGGGGAAACCCATTC (((.(((....))).))), the folding enthalpy in series [1] is -19 kcal/mol. Besides, the Tm in series [2] was found to be 33.2 °C.
With GCTTAGCGAAAGCCCAGC (((..((....))..))), in series [1], the folding enthalpy was -11.5 kcal/mol. Besides, the Tm in series [2] turned out to be 33.4 °C.
Turning to GTAAGGGGAAACTCTTAC (((((.(....).))))), the folding enthalpy in series [1] was -34.4 kcal/mol. Besides, the Tm in series [2] stood at 37.6 °C.
Consider GGTTCGGGAAACCGAATC (.(((((....))))).), for which the folding enthalpy in series [1] is -27.1 kcal/mol. For the same sequence, the Tm in series [2] is 50.6 °C.
On to GATCGGACTCCCGATC ((((((....)))))), for which the folding enthalpy in series [1] is -35.3 kcal/mol. In addition, the Tm in series [2] was determined as 53.8 °C.
On the same counts, the results for GTCCTCGGAAACAAGGAC (((((.(....).))))) are -25.8 kcal/mol and 39.3 °C.
With GAGCCCGGAAACGGACCC (.(.(((....))).).), in series [1], the folding enthalpy is -11.2 kcal/mol. For the same sequence, the Tm in series [2] is 25.7 °C.
With GCGAAATCGAAAGATCGC (((..(((....)))))), the folding enthalpy in series [1] was -28.1 kcal/mol. For the same sequence, the Tm in series [2] stood at 47.5 °C.
As to GACCGAACGAAAGTTGTC (((..(((....)))))), in series [1], the folding enthalpy was -17 kcal/mol. Also, the Tm in series [2] turned out to be 29.5 °C.
GCGAGGGGAAACCTTCGC ((((.((....)).)))): the folding enthalpy in series [1] was -35.4 kcal/mol. For the same sequence, the Tm in series [2] came to 56.3 °C.
Turning to GGAAACGAAAGTTATCC ((((((....))).))), the folding enthalpy in series [1] was -12.1 kcal/mol. The Tm in series [2] was 31.9 °C.
For AGAAACAGAAATGGTTCT ((((.((....)).)))), in series [1], the folding enthalpy is -22.8 kcal/mol. Moreover, the Tm in series [2] was determined as 33.1 °C.
On the same counts, the results for GGCTGCGAAAGCAGCGCC ((((((....)))..))) are -5.65 kcal/mol and 68.8 °C.
For the sequence GGTTTTCGAAAGAAACC (((.(((....)))))), the folding enthalpy in series [1] is -23.1 kcal/mol. The Tm in series [2] was 44.8 °C.
In the case of GCAGGAGGAAACTCCCGC ((.((((....)))).)), in series [1], the folding enthalpy was -24.1 kcal/mol. The Tm in series [2] is 45.8 °C.
Taken in the same sequence, the figures for GGATCAGGAAACTAATCC ((((.((....)).)))) were -12.9 kcal/mol and 26.2 °C.
GCCCAGCGAAAGCAGTGC ((.(.((....)).).)): the folding enthalpy in series [1] is -13.3 kcal/mol. Moreover, the Tm in series [2] is 34.7 °C.
Turning to GGGCATCGAAAGATACCC (((.(((....))).))), in series [1], the folding enthalpy was -31.6 kcal/mol. For the same sequence, the Tm in series [2] was 49.5 °C.
On the same counts, the results for GTGGAGTCGAAAGACCAC (((..(((....)))))) are -20.6 kcal/mol and 44.9 °C.
Turning to GCGGCATTCCGC ((((....)))), the folding enthalpy in series [1] was -23.7 kcal/mol. Besides, the Tm in series [2] was found to be 56.1 °C.
Regarding GCGAGGTTCGC ((((...)))), the folding enthalpy in series [1] is -16.3 kcal/mol. Further, the Tm in series [2] amounted to 48.7 °C.
Turning to GACCGAGAAATCGGTC ((((((....)))))), the folding enthalpy in series [1] is -34.4 kcal/mol. Besides, the Tm in series [2] worked out at 59.6 °C.
For the sequence GCACCCGAAAGGGACTGC ((((((....)))..))), in series [1], the folding enthalpy is -16 kcal/mol. The Tm in series [2] is 40.8 °C.
For the sequence GCGCTCGAAAGAGCTCGC ((((((....)))..))), in series [1], the folding enthalpy was -14.4 kcal/mol. In addition, the Tm in series [2] was found to be 47.8 °C.
On the same counts, the results for GCGCGGTCGAAAGACCGC (((..(((....)))))) are -5.31 kcal/mol and 67 °C.
On the same counts, the results for GATCAGCCTCCTGATC ((((((....)))))) are -34.4 kcal/mol and 49.1 °C.
Turning to GGCATCGAAAGATTAGCC ((((((....)))..))), the folding enthalpy in series [1] was -28.2 kcal/mol. The Tm in series [2] was determined as 43.7 °C.
Taken in the same sequence, the figures for GATCACCAAAGTGATC ((((((....)))))) were -50.8 kcal/mol and 55.2 °C.
Taken in the same sequence, the figures for GGAGACACGAAAGTGTCC (((..(((....)))))) were -8.97 kcal/mol and 44.1 °C.
Regarding GCGTTGGGAAACCAGTGC ((..(((....)))..)), the folding enthalpy in series [1] was -24.1 kcal/mol. For the same sequence, the Tm in series [2] was 36.5 °C.
On the same counts, the results for GCAAACGAAAGTTGGTGC ((((((....)))..))) are -22.5 kcal/mol and 36.7 °C.
On to GCGAATTGTCGC ((((....)))), for which the folding enthalpy in series [1] is -17 kcal/mol. Further, the Tm in series [2] is 46 °C.
Turning to GTGGGCGAAAGCCACCAC ((((((....)))..))), the folding enthalpy in series [1] was -12.7 kcal/mol. The Tm in series [2] was 47.2 °C.
Taken in the same sequence, the figures for GTTGTCGCGAAAGCGAAC (((..(((....)))))) were -15.7 kcal/mol and 56.9 °C.
Regarding GTCTTAGGAAACTAGGAC (((.(((....))).))), the folding enthalpy in series [1] was -33.8 kcal/mol. In addition, in series [2], the Tm stood at 38.4 °C.
On to GTGTAAGGAAACTCACAC ((((.((....)).)))), for which the folding enthalpy in series [1] was -16.9 kcal/mol. Also, the Tm in series [2] came out at 32.8 °C.
As for GAGGTGGAAACACCTC ((((((....)))))), the folding enthalpy in series [1] was -33.3 kcal/mol. For the same sequence, in series [2], the Tm came out at 63.4 °C.
As to GGGAAGGGAAACCCTCCC ((((.((....)).)))), the folding enthalpy in series [1] is -28.1 kcal/mol. Moreover, in series [2], the Tm is 46.8 °C.
On to GTGGCCGAAAGGCTCCAC ((((((....)))..))), for which the folding enthalpy in series [1] is -11.4 kcal/mol. Also, the Tm in series [2] worked out at 39 °C.
On the same counts, the results for GATGATGGAAACACCATC ((((.((....)).)))) are -20.8 kcal/mol and 38.6 °C.
On the same counts, the results for GATCGGTATCCCGATC ((((((....)))))) are -34.5 kcal/mol and 57.3 °C.
Take GATCTTATTCAAGATC ((((((....)))))): the folding enthalpy in series [1] is -31.7 kcal/mol. Besides, the Tm in series [2] came to 43.5 °C.
Taken in the same sequence, the figures for CGCGTCCGGAAACGGGCG (((..(((....)))))) were -14 kcal/mol and 55.2 °C.
Taken in the same sequence, the figures for GATCTGTGCACAGATC ((((((....)))))) were -48.9 kcal/mol and 57.9 °C.
As for GATCGACTTTTCGATC ((((((....)))))), in series [1], the folding enthalpy is -35.1 kcal/mol. The Tm in series [2] is 51.6 °C.
As to GCATGCGAAAGCAATGC ((((((....))).))), the folding enthalpy in series [1] is -31 kcal/mol. The Tm in series [2] came out at 64.2 °C.
For the sequence GTGCATGGAAACATGTGC (..((((....))))..), in series [1], the folding enthalpy is -25 kcal/mol. For the same sequence, in series [2], the Tm was determined as 43 °C.
Taken in the same sequence, the figures for GGGCCTACGAAAGTACCC (((..(((....)))))) were -9.06 kcal/mol and 34.7 °C.
Take GCACGCCCGAAAGGGTGC (((..(((....)))))): in series [1], the folding enthalpy was -11.8 kcal/mol. In series [2], the Tm came to 49.9 °C.
Turning to GTGCATGGAAACACGCAC ((((.((....)).)))), in series [1], the folding enthalpy is -34.6 kcal/mol. Besides, the Tm in series [2] was 47.7 °C.
As for GCTGTTGGAAACAGCAGC ((((.((....)).)))), in series [1], the folding enthalpy is -12.4 kcal/mol. Moreover, in series [2], the Tm worked out at 63 °C.
As to GCGAACGAAAGTTCACGC ((((((....)))..))), the folding enthalpy in series [1] was -22.9 kcal/mol. The Tm in series [2] turned out to be 48.9 °C.
Take GATCTGGTATCAGATC ((((((....)))))): the folding enthalpy in series [1] was -41.8 kcal/mol. In addition, the Tm in series [2] was found to be 55.5 °C.
For GCATGTCCGAAAGGATGC (((..(((....)))))), in series [1], the folding enthalpy is -16.4 kcal/mol. Further, the Tm in series [2] worked out at 40.2 °C.
With GCCCCTGGAAACAGAGGC (((.(((....))).))), the folding enthalpy in series [1] is -27.7 kcal/mol. Moreover, in series [2], the Tm was determined as 46.3 °C.
CCTTTGAAAAAAGG (((((....))))): the folding enthalpy in series [1] is -12.2 kcal/mol. Besides, the Tm in series [2] worked out at 39.7 °C.
Taken in the same sequence, the figures for GATCAAATTTTTGATC ((((((....)))))) were -39 kcal/mol and 47.7 °C.
Take GGAAAGGGAAACCCTTCC ((((.((....)).)))): the folding enthalpy in series [1] was -23.1 kcal/mol. Further, the Tm in series [2] is 40 °C.
Consider GTAGTTGGAAACAGCTAC ((((.((....)).)))), for which the folding enthalpy in series [1] was -29.4 kcal/mol. The Tm in series [2] amounted to 42.9 °C.
Taken in the same sequence, the figures for GATCGGTTGACCGATC ((((((....)))))) were -33.9 kcal/mol and 60.3 °C.
Taken in the same sequence, the figures for AAGATGAAAATCTT (((((....))))) were -8.93 kcal/mol and 28.4 °C.
Consider GATACCGAAAGGTGGATC ((((((....)))..))), for which, in series [1], the folding enthalpy is -13 kcal/mol. Moreover, the Tm in series [2] worked out at 30.2 °C.
For GCTCGCGAAAGCGGAGC ((((((....))).))), in series [1], the folding enthalpy was -22.9 kcal/mol. Besides, in series [2], the Tm was 67.9 °C.
In the case of GATCGAAGGGTCGATC ((((((....)))))), the folding enthalpy in series [1] was -31.6 kcal/mol. In addition, the Tm in series [2] worked out at 50.6 °C.
Taken in the same sequence, the figures for GCACATGGAAACATGTAC (.(((((....))))).) were -17 kcal/mol and 37.4 °C.
Taken in the same sequence, the figures for GATCGCCAGCGCGATC ((((((....)))))) were -33.3 kcal/mol and 63.7 °C.
Consider GCTGTTGGAAACGACAGC (((((.(....).))))), for which the folding enthalpy in series [1] was -40.7 kcal/mol. Moreover, in series [2], the Tm is 54.7 °C.
For GTAAGCGGAAACGCCTAC (((.(((....))).))), in series [1], the folding enthalpy was -15.8 kcal/mol. The Tm in series [2] turned out to be 35.4 °C.
GATCACTATGTGATC ((((((...)))))): the folding enthalpy in series [1] is -38.8 kcal/mol. The Tm in series [2] was determined as 61.1 °C.
On the same counts, the results for GAGAGCCGAAAGGCACTC (((.(((....))).))) are -20.2 kcal/mol and 61.1 °C.
For the sequence GCACCGCGAAAGCGAGGC ((..(((....)))..)), in series [1], the folding enthalpy was -14.6 kcal/mol. Besides, the Tm in series [2] came out at 53.2 °C.
